Source: PubChem (several laboratories)
CRFBP-R2 agonist = agonists of human CRF-binding protein/CRF-R2 receptor complex. AID 588473. activation, % at 13.2 µM. HEK293 CRF-R2/CRF-BP, calcium dye fluorescence (FLIPR); percent of saturating CRF peptide response. 350,000 compounds, 0.46% hits;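 active means activation of at least 50%, plus an integration ratio under a set limit after plate pattern correction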
GPR7 antag = human neuropeptides B/W receptor 1 antagonism. P48145. GPR7-expressing cells, fluorescence antagonist assay. inhibition, % at 4.4 µM. 290,000 compounds, 1.1% hits; in the data active means inhibition above about 16%, passing the limit was not always enough;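 further: cells stimulated with the agonist NPW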
Target sequence (P48145 whole entry, looked up): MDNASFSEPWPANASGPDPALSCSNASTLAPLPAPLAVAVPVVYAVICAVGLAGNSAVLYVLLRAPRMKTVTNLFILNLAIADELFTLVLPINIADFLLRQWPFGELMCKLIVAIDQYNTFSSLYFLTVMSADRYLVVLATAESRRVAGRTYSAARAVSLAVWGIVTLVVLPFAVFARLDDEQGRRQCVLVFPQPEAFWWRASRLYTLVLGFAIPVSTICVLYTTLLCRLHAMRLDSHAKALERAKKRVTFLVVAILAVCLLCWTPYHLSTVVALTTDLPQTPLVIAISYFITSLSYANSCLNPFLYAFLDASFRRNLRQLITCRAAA
TRPML3 ag = human mucolipin-3 channel agonism; Q8TDD5; HEK293 TRPML3-YFP, Fluo-8 calcium fluorescence; 100% = the carbachol control signal; activation, % at 3 µM; 220,000 compounds, 0.29% hits; AID 1448;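 active means activation above its plate's cutoff, the mean activation of the plate's test wells plus 3 SD, cut at about 12% in these data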
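Material: TRPML3-YFP stable HEK293 cells | Dosing: One concentration, 3 µM nominal, 0.3% DMSO | Timing: 125 s total fluorescence read per well | Technique: Fluo-8 calcium dye fluorescence, ex 470-495, em 515-575 nm | Measure: Percent activation from peak-to-basal fluorescence ratio, scaled between DMSO and carbachol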
CRFBP-R2 block = CRF-BP/CRF-R2 complex antagonism. HEK293 CRF-R2/CRF-BP, CRF-induced calcium fluorescence. inhibition, % at 11.8 µM. 350,000 compounds, 0.59% hits;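 active means inhibition of the ligand-induced calcium signal above about 50% at the single tested concentration, limit read from the data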
zfTRPN1 agonist = zebrafish TRPN1 (NompC) channel agonism; HEK293 zebrafish TRPN1-YFP, Fluo-8 calcium fluorescence; 100% = response to 87 µM carbachol; activation, % at 3 µM; 220,000 compounds, 0.18% hits;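 active means activation above its plate's cutoff, the mean activation of test wells on that plate plus 3 SD, cut at about 19% in these data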
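Material – zebrafish TRPN1-YFP in HEK293 cells · Doses – 3 µM single point · Schedule – dye 1 h 37 °C plus 30 min RT · Signal – Fluo-8 calcium fluorescence, excitation 470-495 nm, emission 515-575 nm · Read-out – % activation versus carbachol response · Control set – carbachol high, DMSO low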
GPR7 antag conf = confirmation of human GPR7 antagonists; shares compounds with GPR7 antag; GPR7-expressing cells, calcium fluorescence antagonist mode; inhibition, % at 4.4 µM; 2,400 compounds, 52% hits; AID 1952; in the data active means inhibition above about 24%;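 further: stimulated with the GPR7 agonist NPW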
MCHR1 antagonist = antagonizes human MCHR1, a GPR7 antagonist counter-screen; 2,400 compounds, 62% hits; MCHR1-expressing cells, fluorescence antagonist assay; shares compounds with GPR7 antag; inhibition, % at 4.4 µM; in the data active means inhibition above about 22%
Hits are given with their value; 0 = inactive; - = not tested or not shown; + = active, no number. Compounds with a hit are over-represented: about 2% of the library has one in this group of screens.

SMILES	CRFBP-R2 agonist	GPR7 antag	TRPML3 ag	CRFBP-R2 block	zfTRPN1 agonist	GPR7 antag conf	MCHR1 antagonist
CCc1cccc2c(C(=O)C(NCCCOC)c3ccccc3)c[nH]c12 (configuration not stated)	0	35	-	0	-	43	30
O=[N+]([O-])c1cccc(NC(=S)Nc2nc(-c3ccccc3Cl)cs2)c1	0	27	-	0	-	42	55
COc1ccc(OC)c(N(CC(=O)N2CCC(C)CC2)S(=O)(=O)c2ccccc2)c1	0	26	0	0	0	0	0
COCCNC(=O)Cn1nc(Cc2ccncc2)c2ccccc2c1=O	0	0	-	0	-	-	-
Cc1nnc(N/N=C/c2c[nH]c3ccccc23)[nH]c1=O	0	29.0	0	0	0	0	0
COc1ccc(C/C(=N\OC(C)=O)c2ccc(OC)cc2)cc1	0	40	-	0	-	0	0
O=C(NCC1CCCO1)C1CCCN(S(=O)(=O)c2cccc(C(F)(F)F)c2)C1 (configuration not stated)	0	24.0	-	0	-	0	0
CN(CC(=O)Nc1ccc2c(c1)OCCO2)S(=O)(=O)c1ccc(F)cc1	0	0	-	0	-	-	-
N#CC(C#N)=C1C=C2C=C(N3CCCCC3)CCC2CC1 (configuration not stated)	187	74	380	0	+	93	109
CCN(c1ccccc1)S(=O)(=O)c1ccc(C(=O)N(CCCN(C)C)c2nc3cc4c(cc3s2)OCO4)cc1	0	0	-	0	-	-	-
Cc1ccc(-c2cc3c(nn2)-c2ccccc2C3=O)cc1	0	0	0	0	0	-	-
Cc1c(O)c(CN2CCCCC2)cc2c3c(c(=O)oc12)CCC3	0	0	0	0	0	-	-
CCN1CCc2c(sc(NC(=O)c3ccc(S(=O)(=O)N4CCOCC4)cc3)c2C(N)=O)C1	0	0	0	0	0	-	-
CC(OC(=O)c1nc(Cl)ccc1Cl)C(=O)c1ccccc1 (configuration not stated)	0	-	-	0	-	-	-
CCOC(=O)c1c(C)[nH]c(C)c1S(=O)(=O)N(C)CC(=O)Nc1cccc(C)n1	0	0	-	0	-	-	-
Cc1ccn2nc(C(=O)OCC(=O)N(CC(C)C)C3CCS(=O)(=O)C3)nc2n1 (configuration not stated)	0	-	-	0	-	-	-
CCCN(CC(=O)Nc1ccc(F)c(F)c1F)CC(=O)Nc1c(Cl)cccc1Cl	0	22	0	0	0	25	25
O=C(NC1CCSc2ccccc21)c1cccc(Cl)c1 (configuration not stated)	0	0	-	0	-	-	-
CCCCN(C)C1=CC2=CC(=C(C#N)C#N)CCC2CC1 (configuration not stated)	0	75	225	0	239	103	110
CC(C)c1nc(C(=O)N2CCCC(N3CCN(c4cccc(Cl)c4)CC3)C2)cs1 (configuration not stated)	0	0	-	0	-	-	-
NS(=O)(=O)c1ccc(CCNC(=O)COC(=O)CC(c2ccccc2)c2ccccc2)cc1	0	52.4	0	0	0	0	69.3
COc1cccc2sc(N(CCCN(C)C)C(=O)c3ccc(S(=O)(=O)N4CCCc5ccccc54)cc3)nc12	0	35	-	0	-	50	41
CCCCCOc1ccc(OC(=O)c2ccncc2)cc1	0	27	0	0	0	0	0
C=CCc1cccc([C@@H]2[C@@H](C)CC[C@H]3C(=O)N4[C@@H](c5cc(OC)c(OC)c(OC)c5)c5[nH]c6ccccc6c5C[C@H]4C(=O)N23)c1	-	33	0	-	0	0	0
CCOC(=O)N1CCN(Cc2cn[nH]c2-c2ccc(-c3ccccc3)cc2)CC1	0	25	0	0	0	0	0
SMILES	CRFBP-R2 agonist	GPR7 antag	TRPML3 ag	CRFBP-R2 block	zfTRPN1 agonist	GPR7 antag conf	MCHR1 antagonist
CC1CN(C(C)C)C(=S)NC1=O (configuration not stated)	0	-	-	0	-	-	-
O=C(NCCCN1CCOCC1)c1ccc2c(c1)N(Cc1c(F)cccc1Cl)C(=O)c1ccccc1S2	0	25	-	0	-	37	0
S=C(NCc1ccccc1)Nc1ccc(Oc2ccccc2)cc1	0	28	-	0	-	0	29
COc1cc(/C=C/C(=O)O)ccc1O	0	-	-	0	-	-	-
C(=C\c1ccccc1)/CSc1nnc(-c2ccccc2)n1Cc1ccco1	0	32	0	62	0	41	64
O=C1C(Cl)=C(NCc2ccco2)C(=O)c2ccccc21	0	-	-	0	-	-	-
Cc1nn(C)cc1/C=N\NC(=O)Cc1ccc([N+](=O)[O-])cc1	0	24	0	0	0	0	0
CCCNC(=O)c1nnsc1S(=O)(=O)c1ccc(Cl)cc1	0	35.1	0	70.2	0	78.6	102.5
Cc1cnc(C(=O)OCC(=O)NC(=O)c2ccccc2)cn1	0	-	-	0	-	-	-
O=C(Nc1ccccc1F)C1CC1c1ccccc1 (configuration not stated)	0	0	0	0	0	-	-
COc1cccc(-n2ccnc2SCC(=O)Nc2cc(OC)ccc2OC)c1	0	38	0	0	0	0	38
O=C1CC2CCCN2C=C1I (configuration not stated)	0	-	-	0	-	-	-
Cc1cc(-c2nnc(SCC(=O)Nc3c(C)cccc3C)n2N)n[nH]1	0	0	-	0	-	-	-
CCCC(=O)NC(C)c1nc(-c2ccc(C)cc2)no1 (configuration not stated)	0	-	-	0	-	-	-
COC(=O)c1ccc(CNC(=O)C2CCC(=O)N(CCc3ccccc3)C2)cc1 (configuration not stated)	0	0	-	0	-	-	-
COC(=O)[C@@H](Cc1c[nH]c2ccccc12)NC(=O)CCC(=O)c1ccc(Br)cc1	0	-	-	0	-	-	0
CC(C)Oc1ccc(C(CCN)C2CCCCC2)cc1 (configuration not stated)	0	55	-	0	-	49	67
COc1ccccc1N1CCN(C(=O)c2ccc(COc3cccc4c3OC(C)(C)C4)cc2)CC1	0	-	-	0	-	-	-
CC1CCN(C(=O)c2cc(S(=O)(=O)N3CCCCC3)c[nH]2)CC1	0	27	-	0	-	0	0
COc1ccccc1-n1c(SCC(=O)NC2CCCCC2)nc2c(c1=O)SCC2	0	29	0	0	0	0	0
Clc1ccc(OCCCNCc2ccccc2)c(Br)c1	0	25.5	0	0	0	39.8	54.4
Cc1cc2nccc(-c3ccccn3)n2n1	0	0	0	0	0	-	-
